{"data": "Published values of several laboratories", "organism": "Mycobacterium tuberculosis", "observed": "microbial growth", "note": "Each line is one published result; the experiments were not run side by side."}
{"SMILES": "COC(=O)c1cc(-c2cccc(NC(=S)Nc3cccc(Cl)c3)c2)on1", "system": "ATCC27294 H37RV", "conditions": "7 days", "MIC": "4 µg/mL"}
{"SMILES": "C=CCOc1cc(O)cc(O)c1C(=O)[C@@H](C)CC", "test": "broth dilution", "system": "H37RV", "MIC": "100 µg/mL"}
{"SMILES": "Cc1c(Cc2ccc(C(C)(C)C)cc2)c(=O)n2c([nH]c3ccccc32)c1C#N", "test": "broth dilution", "system": "H37RV", "MIC": "1 µg/mL"}
{"SMILES": "O=[N+]([O-])c1ccc(/C(O)=C/C(=S)S)cc1", "system": "ATCC27294 H37RV", "conditions": "8 days", "MIC": "7.8 µg/mL"}
{"SMILES": "Cc1ccc(C)n1-c1ccc(-c2nnco2)cc1", "test": "broth dilution", "system": "H37RV", "conditions": "21 days", "MIC": "4 µg/mL"}
{"SMILES": "Cc1cn2c(C(=O)NCc3ccc(S(F)(F)(F)(F)F)cc3)c(C)nc2s1", "system": "H37RV", "conditions": "5 days", "MIC": "0.4 µM"}
{"SMILES": "O=C(CNS(=O)(=O)c1ccc([N+](=O)[O-])cc1)N1CCN(C(c2ccc(F)cc2)c2ccc(F)cc2)CC1", "system": "ATCC27294 H37RV", "MIC": "25 µg/mL"}
{"SMILES": "NNC(=O)c1ccncc1", "MIC": "0.03 µg/mL"}
{"SMILES": "[H]/N=C(/N)N[C@H]1[C@H](O)[C@@H](O)[C@H](O[C@@H]2O[C@@H](C)[C@](O)(C=O)[C@H]2O[C@@H]2O[C@@H](CO)[C@H](O)[C@@H](O)[C@@H]2NC)[C@@H](N/C(N)=N\\[H])[C@@H]1O", "system": "ATCC27294 H37RV", "conditions": "7 days", "MIC": "0.5 µg/mL"}
{"SMILES": "O=C1C(=NNc2nc(-c3ccccc3)cs2)C(N=Cc2ccccc2O)=NN1c1ccccc1", "test": "resazurin", "system": "H37RV", "MIC": "25 µg/mL"}
{"SMILES": "COC(=O)c1cc(-c2cccc(NC(=O)Nc3ccc(C)c(Cl)c3)c2)on1", "system": "ATCC27294 H37RV", "conditions": "7 days", "MIC": "16 µg/mL"}
{"SMILES": "O=C(c1cc2c(F)cc(F)cc2[nH]1)N1CCN(C(=O)C23CC4CC(CC(C4)C2)C3)CC1", "test": "resazurin", "system": "H37RV", "MIC": "> 75 µM"}
{"SMILES": "CCC1CCC2(CC1)SCC(=O)N2NC(=O)c1[nH]c2ccc(Cl)cc2c1-c1ccccc1 (centres unmarked)", "system": "ATCC27294 H37RV", "MIC": "250 µM"}
{"SMILES": "N#Cc1cc(C(F)(F)F)cc2c(=O)nc(N3CCN(CC4CCC4)CC3)sc12", "test": "resazurin", "system": "H37RV", "MIC": "> 2 µM"}
{"SMILES": "O=C1C(Cl)=C(Cl)C(=O)c2ccccc21", "system": "H37RV", "conditions": "14 days", "MIC": "10 µg/mL"}
{"SMILES": "O=C1CC[C@@H]2CN(Cc3ccccc3)CC[C@@]23OC[C@H](C2CC2)N13", "system": "H37RV", "MIC": "37 µM"}
{"SMILES": "[H]/N=C(/N)N[C@H]1[C@H](O)[C@@H](O)[C@H](O[C@@H]2O[C@@H](C)[C@](O)(C=O)[C@H]2O[C@@H]2O[C@@H](CO)[C@H](O)[C@@H](O)[C@@H]2NC)[C@@H](N/C(N)=N\\[H])[C@@H]1O", "system": "H37RV", "conditions": "5 days", "MIC": "1.5 µM"}
{"SMILES": "COc1cc(C=NC2=NN(c3ccccc3)C(=O)C2=NNc2nc(-c3ccccc3)cs2)ccc1O", "test": "resazurin", "system": "H37RV", "MIC": "12.5 µg/mL"}
{"SMILES": "COC(=O)c1cc(-c2cccc(NC(=O)Nc3c(C)cccc3C)c2)on1", "system": "ATCC27294 H37RV", "conditions": "7 days", "MIC": "64 µg/mL"}
{"SMILES": "CO/N=C(\\C(=O)N[C@@H]1C(=O)N2C(C(=O)O)=C(COC(C)=O)CS[C@H]12)c1csc(N)n1", "test": "resazurin", "system": "H37RA", "conditions": "14 days", "MIC": "16 µg/mL"}
